T cruzi growth-1 – blocks T. cruzi growth in NIH3T3 culture; 77,000 compounds, 5.9% hits; inhibition, % at 8.34 µM; T. cruzi beta-gal in NIH3T3, GalScreen luminescence, 90 h;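 active means mean inhibition above about 93%, with at least 55% of replicates each passing it, limit read from the data, passing the limit was not always enough; inconclusive means only one of those two conditions holds; inactive means neither condition holds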
IDH1 mut inh – IDH1 R132H (human) inhibition. 70,000 compounds, 0.18% hits. IDH1 R132H reductase, diaphorase/resazurin fluorescence, 60 min. AID 624101. inhibition, % at 10 µM; in the data active means inhibition above about 34%; inconclusive means no clear call, values can overlap the other calls; inactive means below about 11%;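 further: 0% = DMSO and 100% = no enzyme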
KDM4C inh – KDM4C (human) demethylase inhibition; GST-KDM4C 2-372, H3K9me3 peptide, LANCE TR-FRET; inhibition, % at 12.5 µM; 96,000 compounds, 0.15% hits;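 active means mean replicate inhibition above about 25%, with at least 55% of replicates also reaching it, limit read from the data, passing the limit was not always enough; inconclusive means only one of those two conditions met; inactive means neither condition met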
Target sequence (Q9H3R0 2-372 limits assumed): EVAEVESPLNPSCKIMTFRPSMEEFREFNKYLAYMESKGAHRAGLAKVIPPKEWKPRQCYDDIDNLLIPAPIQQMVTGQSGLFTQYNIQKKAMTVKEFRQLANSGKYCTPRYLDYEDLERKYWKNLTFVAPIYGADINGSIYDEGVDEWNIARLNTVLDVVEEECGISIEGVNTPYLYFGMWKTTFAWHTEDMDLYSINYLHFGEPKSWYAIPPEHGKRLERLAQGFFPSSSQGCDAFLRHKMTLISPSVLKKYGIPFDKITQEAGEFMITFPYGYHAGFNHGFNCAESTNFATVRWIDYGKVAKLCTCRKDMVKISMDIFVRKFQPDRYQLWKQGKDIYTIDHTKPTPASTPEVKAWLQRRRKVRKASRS
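Test system – GST-tagged GASC-1 (JMJD2C) catalytic fragment, aa 2-372 · Medium – HEPES buffer, pH 7.5, plus ascorbate · Reagent – H3K9me3 peptide with Fe(II)/2OG · Compound – one test concentration per compound · Timing – 30 min reaction, 60 min detection, RT · Technique – TR-FRET with Eu antibody and ULight streptavidin, EDTA stop · Read-out basis – inhibition from TR-FRET ratio decrease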
T cruzi growth-2 – blocks T. cruzi growth in NIH3T3 host cells; T. cruzi beta-gal in NIH3T3, GalScreen luminescence, 90 h; AID 651739; 5,600 compounds, 72% hits; inhibition, % at 8.35 µM; shares compounds with T cruzi growth-1;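 active means mean replicate inhibition above about 95% and at least 55% of replicates individually reaching it, limit read from the data; inconclusive means only one of the two criteria is met; inactive means neither criterion is met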
T cruzi growth-3 – Trypanosoma cruzi proliferation inhibition; inhibition, % at 2.09 µM; 5,600 compounds, 21% hits; shares compounds with T cruzi growth-1; T. cruzi beta-gal in NIH3T3, GalScreen luminescence, 90 h; AID 651740;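 active means mean inhibition above about 95%, with at least 55% of replicates also reaching it, limit read from the data; inconclusive means meets just one of the two conditions; inactive means meets neither condition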;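 further: plate controls were neutral control median for no effect and positive control median for full effect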
NIH3T3 tox – cytotoxicity in mouse NIH/3T3 fibroblasts; shares compounds with T cruzi growth-1; NIH/3T3 viability, CellTiter-Glo ATP luminescence, 90 h; cytotoxicity (signal decrease), % at 8.35 µM; 5,600 compounds, 14% hits; AID 651742;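 active means mean signal decrease across replicates above about 35% based on untreated-well scatter, with enough replicates individually passing, limit read from the data; inconclusive means no rule stated though some were filed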;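 further: 0% = median of neutral control wells and 100% = median of positive control wells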
NIH3T3 tox 2 – kills mouse NIH/3T3 fibroblasts; shares compounds with T cruzi growth-1; NIH/3T3 viability, CellTiter-Glo ATP luminescence, 90 h; inhibition, % at 24.9 µM; 5,600 compounds, 56% hits; AID 651744;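 active means mean loss of cell viability signal at or above a set limit, and enough replicates individually reaching it; inconclusive means meets only the mean limit or only the replicate share; inactive means meets neither condition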;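 further: 0% = median of neutral control wells and 100% = median of positive control wells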
Starred values were filed as active, the others as inactive; ? = inconclusive; / = no result given. The entries come from a sample that favours hits as a whole.

SMILES	T cruzi growth-1	IDH1 mut inh	KDM4C inh	T cruzi growth-2	T cruzi growth-3	NIH3T3 tox	NIH3T3 tox 2
CCCNC(=O)N(C)C[C@@H]1Oc2ncc(C#C[C@H](C)O)cc2C(=O)N([C@H](C)CO)C[C@@H]1C	10	/	1	/	/	/	/
C[C@@H]1CN([C@@H](C)CO)C(=O)c2cccc(NC(=O)Nc3ccc4c(c3)OCO4)c2O[C@H]1CN(C)Cc1ccc(C(=O)Nc2ccccc2N)cc1	115*	/	2	110*	?	16	30*
O=C(C[C@H]1CC[C@H]2[C@@H](COC[C@H](O)CN2C(=O)Nc2cccc(F)c2)O1)NCc1ccccc1F	-66	/	-4	/	/	/	/
Cc1ccccc1-c1ccc2c(c1)O[C@@H](CN(C)C(=O)Nc1ccc(C(F)(F)F)cc1)[C@H](C)CN([C@H](C)CO)S2(=O)=O	101*	-1	0	92	98*	51*	104*
C[C@H]1CN([C@@H](C)CO)C(=O)Cc2cc(NC(=O)NC3CCCCC3)ccc2O[C@@H]1CN(C)C(=O)Nc1ccccc1	22	2	-1	/	/	/	/
CC(C)C#Cc1ccc2c(c1)O[C@@H](CN(C)Cc1cccnc1)[C@@H](C)CN([C@@H](C)CO)S2(=O)=O	97	/	2	/	/	/	/
C[C@@H]1CCCCO[C@H](CN(C)S(=O)(=O)c2cccs2)[C@H](C)CN([C@@H](C)CO)C(=O)c2cc(NC(=O)NC3CCCCC3)ccc2O1	100*	2	/	105*	35	-4	5
C[C@H]1CN([C@@H](C)CO)C(=O)c2cccc(NC(=O)c3ccncc3)c2O[C@@H]1CN(C)Cc1ccc(Cl)c(Cl)c1	94	0	0	/	/	/	/
Cc1ccc(NC(=O)CSc2nnc(N)s2)cc1	/	0	/	/	/	/	/
COC(=O)[C@H]1[C@H](CO)[C@H]2Cn3c(ccc(-c4ccccc4)c3=O)[C@H]2N1Cc1cccc(F)c1	87	/	0	/	/	/	/
O=C(C1CC1)N1[C@@H](CO)[C@@H]2c3ccccc3NC[C@@H]21	-20	/	0	/	/	/	/
COc1ccccc1C#Cc1ccc([C@@H]2[C@@H](C#N)N(C(=O)C3CCCCC3)[C@@H]2CO)cc1	/	/	-5	/	/	/	/
COc1cc2c(cc1OC)CN(C(=O)[C@H]1[C@@H]3C(=O)O[C@@H](c4ccccc4)[C@@H](c4ccccc4)N3[C@@H](c3ccc(O)cc3)[C@]13C(=O)Nc1ccc(C#CC4(O)CCCCCC4)cc13)CC2	/	0	/	/	/	/	/
C[C@@H]1CCCCO[C@H](CN(C)CC2CCCCC2)[C@H](C)CN([C@@H](C)CO)C(=O)c2cc(NC(=O)Nc3ccc(C(F)(F)F)cc3)ccc2O1	?	/	0	97*	110*	121*	104*
COc1cccc(S(=O)(=O)N2CCCCN3[C@@H](CO)[C@H](c4ccc(C#CC5CC5)cc4)[C@@H]3C2)c1	107*	/	-1	109*	89	16	105*
CC(C)NC(=O)N(C)C[C@@H]1OCCCC[C@@H](C)Oc2ccc(NS(=O)(=O)c3ccccc3)cc2C(=O)N([C@H](C)CO)C[C@@H]1C	-84	1	-1	/	/	/	/
CCC(=O)N(C)C[C@H]1Oc2cc(C#CCN(C)C)ccc2S(=O)(=O)N([C@H](C)CO)C[C@@H]1C	102*	0	3	97*	91	-11	-1
CS(=O)(=O)N1[C@H](C#N)[C@H](c2ccc(C#CC3CCCC3)cc2)[C@@H]1CO	99*	/	-3	103*	89	20	35*
COc1ccc(NC(=O)N2CCCCN3[C@H](C2)[C@H](c2ccc(C#CCC(C)C)cc2)[C@@H]3CO)cc1	118*	/	-1	92	61	14	100*
COc1ccc(C#Cc2ccc3c(c2)[C@@H]2[C@@H](CCN2C(=O)C2CCC2)[C@H](CO)N3)cc1	/	/	-4	/	/	/	/
COCC(=O)Nc1ccc2c(c1)C(=O)N(C)C[C@@H](OC)[C@@H](C)CN(CCc1ccccc1)[C@H](C)CO2	3	0	-2	/	/	/	/
C[C@@H]1CN([C@@H](C)CO)C(=O)c2cccc(NC(=O)C3CCOCC3)c2O[C@H]1CN(C)C(=O)Nc1cccc2ccccc12	-17	0	3	/	/	/	/
COc1ccc2c3c([nH]c2c1)[C@H](CO)N(Cc1ccccc1OC)CC31CCN(C)CC1	/	/	-1	/	/	/	/
